Experiment [1] deals with Human immunodeficiency virus type 1 protease (Human immunodeficiency virus 1, UniProt Q72874, A71V/G73S/I84V/L10I/L63P/L90M). Briefly: Inhibition of HIV1 protease L10I, L63P, A71V, G73S, I84V, L90M mutant by FRET assay.
For another experiment, the target named is Protease (Human immunodeficiency virus 1, UniProt Q9YQ12). Briefly: Inhibition of wild type HIV1 protease by FRET assay. An outline of the steps: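 Recombinant HIV-1 protease Q7K, desalted into 20 mM sodium acetate pH 5, apparent concentration ~50 nM (UV 280 nm). Inhibitors in DMSO, 12 concentrations, added with protease to buffer pH 4.7 (0.1 M NaOAc, 1 M NaCl, 1 mM EDTA, 1 mM DTT, 2% DMSO, 1 mg/mL BSA). Cleavage started by injecting EDANS/DABCYL peptide substrate. Ki from initial velocities fitted to the Morrison equation.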

Experiment [2] deals with Human immunodeficiency virus type 1 protease (Human immunodeficiency virus 1, UniProt Q72874, G48V/I54V/L10I/L63P/V82A). Briefly: Inhibition of HIV1 protease L10I, G48V, I54V, L63P and V82A mutant by FRET assay.
Experiment [3] deals with Human immunodeficiency virus type 1 protease (Human immunodeficiency virus 1, UniProt Q72874, A71V/I50V). As to the kind of experiment: Inhibition of HIV1 protease I50V, A71V mutant by FRET assay.

Protease, sequence (Q9YQ12 whole entry): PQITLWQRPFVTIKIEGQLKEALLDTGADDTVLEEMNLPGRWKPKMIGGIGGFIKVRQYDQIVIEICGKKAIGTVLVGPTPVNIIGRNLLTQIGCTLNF

In the case of `CCCCCN(C[C@@H](O)[C@H](Cc1ccccc1)NC(=O)O[C@H](C)CC(=O)OC)S(=O)(=O)c1ccc2ncsc2c1`, the Ki in experiment [1] turned out to be 45.9 nM; at Protease, 11.4 nM; in experiment [2], 180 nM; in experiment [3] it was 120 nM.

For orientation: Ki means a measure of affinity in units of concentration, obtained from inhibition or displacement. Read a high Ki as a looser hold on the target.

Source of the values: ChEMBL document CHEMBL2163218, “Design, synthesis, and biological and structural evaluations of novel HIV-1 protease inhibitors to combat drug resistance” (J Med Chem, 2012).
